Measured values published in ChEMBL document CHEMBL4627410, “Discovery of an Orally Active Small-Molecule Tumor Necrosis Factor-α Inhibitor” (J Med Chem, 2020).
pIC50, pKd: −log10 of the molar value. Activity calls are given as the source filed them. The calls are words filed in the database; no cut-off is given here.

Assays:
Tumor necrosis factor [1] = biological target: T1, Tumor necrosis factor (Homo sapiens, UniProt P01375); assay: Binding affinity to recombinant TNFalpha (unknown origin) expressed in Escherichia coli BL21 (DE3) incubated for 10 mins by MST assay
T1 sequence (P01375 whole entry): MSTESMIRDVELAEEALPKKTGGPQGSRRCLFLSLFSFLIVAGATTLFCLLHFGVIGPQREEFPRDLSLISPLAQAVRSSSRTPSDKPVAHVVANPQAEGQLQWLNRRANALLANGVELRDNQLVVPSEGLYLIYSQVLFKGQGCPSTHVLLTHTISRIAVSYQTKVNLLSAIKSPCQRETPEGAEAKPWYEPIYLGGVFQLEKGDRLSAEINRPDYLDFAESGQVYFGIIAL

Mus musculus [2] = assay: Antiinflammatory activity in Balb/c mouse model of collagen-induced arthritis assessed as reduction in degree of cartilage and bone destruction and inflammation at 5 mg/kg, ig for 2 weeks by H and E staining based histopathological analysis; format: functional, organism-based
In short: (§1)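 Balb/c mice immunized intradermally at the tail base with bovine type II collagen emulsified 1:1 in complete Freund's adjuvant (1 mg/mL, 0.1 mL), with the same boost on day 14. Gavage dosing for 2 weeks; prednisone 5 mg/kg i.g. as reference. Non-immunized normal group included, n=10 per group. Outcomes: four-paw arthritis score, blinded, maximum 16. Spleen index = spleen weight/body weight. Serum cytokines by ELISA. Right hind limb fixed in 4% paraformaldehyde, decalcified 30 days in 12.5% EDTA pH 7.0, 6–8 μm H&E sections graded blindly 0–3.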

Mus musculus [3] = assay: Antiinflammatory activity in Balb/c mouse model of Imiquimod-induced psoriasis-like skin lesions assessed as reduction of serum IL-1beta level at 5 mg/kg, ig by ELISA; format: functional, organism-based
In short: (§2)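 Back skin shaved (5 cm × 4 cm) under isoflurane. Two days later, 5% imiquimod cream applied topically for 6 consecutive days; controls received base cream. Dosing by gavage, with prednisone 5 mg/kg as reference, n=10 per group. Erythema and scaling scored daily and blinded, 0–4. On day 7: spleen index, serum IL-1β and IL-6 by ELISA, and 3 µm H&E back-skin sections. Means ± SD.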

Mus musculus [4] = assay: Antiinflammatory activity in Balb/c mouse model of Imiquimod-induced psoriasis-like skin lesions assessed as reduction of serum IL6 level at 5 mg/kg, ig by ELISA; format: functional, organism-based; in short: as §2
Mus musculus [5] = assay: Antiinflammatory activity in Balb/c mouse assessed as inhibition of LPS-induced IL1-beta production at 25 to 50 mg/kg, po pre-treated 90 mins before LPS injection and measured after 4 hrs by sandwich ELISA; format: functional, organism-based
In short: (§3)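 Male Balb/c mice, 7–8 weeks old, randomized into control, LPS and two dose groups. Oral dosing 90 min before LPS (1.5 mg/kg, i.p.). Serum taken from clotted blood 4 h after LPS and stored at -80 °C. IL-1β and IL-6 measured by sandwich ELISA. At least six mice per group, each sample run in duplicate.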

Tumor necrosis factor [6] = biological target: T1, Tumor necrosis factor; assay: Binding affinity to recombinant TNFalpha (unknown origin) expressed in Escherichia coli BL21 (DE3) assessed as increase in Kd for TNF-alpha-TNFR1 binding at 10 uM pe-incubated for 15 mins before TNFR1 addition and measured after 15 mins by MST assay relative to control
In short: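 TNF-α (C-terminal His6, from E. coli BL21(DE3), purified by Ni-agarose, thrombin digest, anion exchange and size exclusion) at various concentrations was preincubated with 10 µM compound for 15 min at room temperature. The mix was added to an equal volume of RED-labelled TNFR1 in 20 mM HEPES pH 7.5, 0.05% Tween-20. MST was read at 22 °C (100% LED, 20% MST power) and KD was fitted.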

Tumor necrosis factor [7] = biological target: T1, Tumor necrosis factor; assay: Binding affinity to recombinant TNFalpha (unknown origin) expressed in Escherichia coli BL21 (DE3) assessed as inhibition of TNFR1 binding to immobilized TNF-alpha pre-incubated with TNFR1 for 20 mins followed by TNFalpha addition and measured after 120 mins by ELISA
Tumor necrosis factor [8] = biological target: T1, Tumor necrosis factor; assay: Binding affinity to recombinant TNFalpha (unknown origin) expressed in Escherichia coli BL21 (DE3) assessed as protection of TNF-alpha from protease mediated digestion at 2.5 to 20 uM
In short: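 DARTS assay on TNF-α (His6-tagged, expressed in E. coli BL21(DE3) and purified by Ni-affinity, anion exchange and size exclusion). Protein was treated with compound, then digested with pronase for 30 min. Remaining TNF-α was read out.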

Tumor necrosis factor [9] = biological target: T1, Tumor necrosis factor; assay: Binding affinity to recombinant TNFalpha (unknown origin) expressed in Escherichia coli BL21 (DE3) assessed as increase in TNF-alpha thermal stability by measuring tolerated temperature (reference value: 90 degC)
[10] = biological target: T2, Tumor necrosis factor (Mus musculus) (UniProt P06804); assay: (§4) Inhibition of TNF-alpha in mouse RAW264.7 cells assessed as inhibition of LPS-induced IKBalpha phosphorylation at 5 to 20 uM pre-incubated for 12 hrs before LPS stimulation for 2 hrs by Western blot analysis; format: cell-based
T2 sequence (whole entry): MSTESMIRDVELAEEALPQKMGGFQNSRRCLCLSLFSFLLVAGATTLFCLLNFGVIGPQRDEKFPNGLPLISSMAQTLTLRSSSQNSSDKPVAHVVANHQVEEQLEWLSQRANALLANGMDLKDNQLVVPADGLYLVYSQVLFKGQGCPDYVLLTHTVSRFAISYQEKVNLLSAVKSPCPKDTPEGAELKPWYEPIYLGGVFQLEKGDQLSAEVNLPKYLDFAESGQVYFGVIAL
In short: (§5)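 RAW264.7 cells (5×10^4 cells/mL) cultured overnight. Compound at 5, 10 or 20 µM for 12 h, then LPS 1 µg/mL for 2 h. Lysed in RIPA, protein equalized by BCA, run on 12% SDS-PAGE. Immunoblotted for IκBα and p-IκBα, ECL detection.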

[11] = biological target: T2, Tumor necrosis factor (Mus musculus); assay: as §4; format: cell-based; in short: as §5; remark: listed apart in the source
[12] = biological target: T2, Tumor necrosis factor (Mus musculus); assay: Inhibition of TNF-alpha in mouse RAW264.7 cells assessed as inhibition of NFkappB/p65 nuclear translocation at 5 to 20 uM by DAPI staining based microscopy; format: cell-based
In short: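 RAW264.7 cells grown to 50–70% confluence in glass chambers. Pretreated 12 h with DMSO or compound, then TNF-α 10 ng/mL for 2 h. Fixed in 4% paraformaldehyde, permeabilized with 0.25% Triton X-100, blocked with BSA. Stained with anti-p65 (1:1000, 4 °C overnight), fluorescent secondary (1:500) and DAPI nuclear stain. Imaged by fluorescence microscopy.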

[13] = Toxicity in mouse RAW264.7 cells at 5 to 20 uM; format: cell-based
Mus musculus [14] = assay: Antiinflammatory activity in Balb/c mouse assessed as inhibition of LPS-induced IL6 production at 25 to 50 mg/kg, po pre-treated 90 mins before LPS injection and measured after 4 hrs by sandwich ELISA; format: functional, organism-based; in short: as §3
Mus musculus [15] = assay: Antiinflammatory activity in Balb/c mouse model of endotoxemia assessed as increase in mouse survival at 25 mg/kg, ig pre-treated 2 hrs before LPS injection and measured 12 to 96 hrs post LPS challenge; format: functional, organism-based
In short: (§6)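 Endotoxemia induced with LPS 15 mg/kg i.p., n=10 per group; controls received saline i.p. Gavage dose given 2 h before LPS, then again at 12, 24, 48, 72 and 96 h. Survival followed daily for up to 2 weeks. Liver and lung fixed in 10% formalin and sections stained with H&E. Means ± SD.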

Mus musculus [16] = assay: Antiinflammatory activity in Balb/c mouse model of endotoxemia assessed as reduction in lung damage at 25 mg/kg, ig pre-treated 2 hrs before LPS injection and measured 12 to 96 hrs post LPS challenge by H and E staining based histopathological analysis; format: functional, organism-based; in short: as §6
Mus musculus [17] = assay: Antiinflammatory activity in Balb/c mouse model of endotoxemia assessed as reduction in liver damage at 25 mg/kg, ig pre-treated 2 hrs before LPS injection and measured 12 to 96 hrs post LPS challenge by H and E staining based histopathological analysis; format: functional, organism-based; in short: as §6
Mus musculus [18] = assay: Antiinflammatory activity in Balb/c mouse model of endotoxemia assessed as reduction in emergence of hemorrhagic necrosis at 25 mg/kg, ig pre-treated 2 hrs before LPS injection and measured 12 to 96 hrs post LPS challenge by H and E staining based histopathological analysis; format: functional, organism-based; in short: as §6
Mus musculus [19] = assay: Antiinflammatory activity in Balb/c mouse model of collagen-induced arthritis assessed as reduction in arthritic score at 25 to 50 mg/kg, ig for 2 weeks; format: functional, organism-based; in short: as §1
Mus musculus [20] = assay: Antiinflammatory activity in Balb/c mouse model of collagen-induced arthritis assessed as reduction in spleen index at 25 to 50 mg/kg, ig for 2 weeks; format: functional, organism-based; in short: as §1
Mus musculus [21] = assay: Antiinflammatory activity in Balb/c mouse model of collagen-induced arthritis assessed as reduction in serum IFNgamma level at 25 to 50 mg/kg, ig for 2 weeks by ELISA; format: functional, organism-based; in short: as §1
Mus musculus [22] = assay: Antiinflammatory activity in Balb/c mouse model of collagen-induced arthritis assessed as reduction in serum IL-1beta level at 25 to 50 mg/kg, ig for 2 weeks by ELISA; format: functional, organism-based; in short: as §1
Mus musculus [23] = assay: Antiinflammatory activity in Balb/c mouse model of collagen-induced arthritis assessed as reduction in serum IL6 level at 25 to 50 mg/kg, ig for 2 weeks by ELISA; format: functional, organism-based; in short: as §1
Mus musculus [24] = assay: Antiinflammatory activity in Balb/c mouse model of collagen-induced arthritis assessed as increase in serum IL10 level at 25 to 50 mg/kg, ig for 2 weeks by ELISA; format: functional, organism-based; in short: as §1
Mus musculus [25] = assay: Antiinflammatory activity in Balb/c mouse model of collagen-induced arthritis assessed as reduction in degree of cartilage and bone destruction and inflammation at 25 to 50 mg/kg, ig for 2 weeks by H and E staining based histopathological analysis; format: functional, organism-based; in short: as §1
Mus musculus [26] = assay: Antiinflammatory activity in Balb/c mouse model of Imiquimod-induced psoriasis-like skin lesions assessed as inhibition of inflammation at 25 to 50 mg/kg, ig; format: functional, organism-based; in short: as §2
Mus musculus [27] = assay: Antiinflammatory activity in Balb/c mouse model of Imiquimod-induced psoriasis-like skin lesions assessed as decrease in adjusted scale scores consisting of erythema, epidermal acanthosis, and lesions thickness at 25 to 50 mg/kg, ig; format: functional, organism-based; in short: as §2
Mus musculus [28] = assay: Antiinflammatory activity in Balb/c mouse model of Imiquimod-induced psoriasis-like skin lesions assessed as reduction of spleen index at 25 to 50 mg/kg, ig; format: functional, organism-based; in short: as §2
Mus musculus [29] = assay: Antiinflammatory activity in Balb/c mouse model of Imiquimod-induced psoriasis-like skin lesions assessed as reduction of serum IL-1beta level at 25 to 50 mg/kg, ig by ELISA; format: functional, organism-based; in short: as §2
Mus musculus [30] = assay: Antiinflammatory activity in Balb/c mouse model of Imiquimod-induced psoriasis-like skin lesions assessed as reduction of serum IL6 level at 25 to 50 mg/kg, ig after 7 days by ELISA; format: functional, organism-based; in short: as §2
Mus musculus [31] = assay: Antiinflammatory activity in Balb/c mouse model of Imiquimod-induced psoriasis-like skin lesions assessed as reduction of histopathological changes at 25 to 50 mg/kg, ig by H and E staining based histopathological analysis; format: functional, organism-based; in short: as §2

## Cc1cc(C)cc(-n2c(O)c([C@H]3NCCc4c3[nH]c3ccccc43)c(O)nc2=S)c1
Tumor necrosis factor [1]
  Kd: Not Active

## Cn1c(SCC(=O)N2CC(=O)Nc3cc(C(F)(F)F)ccc32)nnc1-c1ccccc1Cl
Tumor necrosis factor [1]
  Kd: Not Active

## CC1CCc2c([nH]c3ccccc23)[C@H]1c1c(O)nc2n(c1=O)CCS2 (some centres not stated)
Tumor necrosis factor [1]
  Kd: Not Active

## C[C@]12C=CC(=O)C=C1CC[C@@H]1[C@@H]2C(=O)C[C@@]2(C)[C@H]1CC[C@]2(O)C(=O)CO
Mus musculus [2]
  Activity: Active
Mus musculus [3]
  Activity: Active
Mus musculus [4]
  Activity: Active

## O=C(CCc1ccccc1)[C@H]1Cc2[nH]cnc2CN1C(=O)c1cccs1
Tumor necrosis factor [1]
  Kd: Not Active

## O=c1c([C@H]2NCCc3c2[nH]c2ccccc32)c(O)[nH]c(=S)n1-c1ccc2ccccc2c1
Tumor necrosis factor [1]
  Kd: Not Active

## O=c1c([C@H]2NCCc3c2[nH]c2ccccc32)c(O)[nH]c(=S)n1Cc1ccc(F)cc1
Tumor necrosis factor [1]
  Kd: Not Active

## O=C1C[C@H](Nc2ncnc3[nH]cnc23)CN1Cc1ccccc1
Mus musculus [5]
  inhibition: Active
Tumor necrosis factor [1]; read-out: Kd
  pKd: 4.09
Tumor necrosis factor [6]
  fold change (FC): 18
Tumor necrosis factor [7]
  pIC50: 6.96
Tumor necrosis factor [8]
  Activity: Dose-dependent effect
Tumor necrosis factor [9]
  T: 94 °C
[10]
  inhibition: Dose-dependent effect
[11]
  inhibition: Active
[12]
  inhibition: Active
[13]
  pIC50: < 4.00
Mus musculus [14]
  inhibition: Active
Mus musculus [15]
  Activity: Active
Mus musculus [16]
  Activity: Active
Mus musculus [17]
  Activity: Active
Mus musculus [18]
  Activity: Active
Mus musculus [19]
  Activity: Active
Mus musculus [20]
  Activity: Active
Mus musculus [21]
  Activity: Dose-dependent effect
Mus musculus [22]
  Activity: Dose-dependent effect
Mus musculus [23]
  Activity: Dose-dependent effect
Mus musculus [24]
  Activity: Dose-dependent effect
Mus musculus [25]
  Activity: Active
Mus musculus [26]
  Activity: Active
Mus musculus [27]
  Activity: Active
Mus musculus [28]
  Activity: Active
Mus musculus [29]
  Activity: Dose-dependent effect
Mus musculus [30]
  Activity: Dose-dependent effect
Mus musculus [31]
  Activity: Active
